Assay results published in PubChem BioAssay.
Where “and” joins values, the source holds several entries; their conditions need not be identical. Identical values can stand only once. Calls of active or inactive are those of the source.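 The calls were made as follows, unless noted: active = viability at or below 30% in both replicate assays; inconclusive = viability at or below 30% in just one of the two assays; inactive = the rest.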

What was measured:
[1] = Her2 expression decrease, cell viability multiplex – SKBR3 breast tumor cells, AlphaScreen, ATP viability, primary screen (AID 461;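 active = Her2 level under about 52% in both replicate screens, with viability over 70% of control, limit read from the data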;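 as to Her2 level: lower value means less Her2 protein in the cells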;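 as to viability: percent of carrier control wells set as 100% viability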); conditions: SKBR3 Her2 protein level, 18-24 h, measured here: SKBR3 viability, ATP luminescence, at 10 µM
[2] = target: Receptor tyrosine-protein kinase erbB-2 (Homo sapiens) (UniProt P04626); assay: as above; conditions: 18-24 h, at 10 µM, stronger effect = lower value
Chain of Receptor tyrosine-protein kinase erbB-2 (Homo sapiens) (P04626 whole entry, looked up): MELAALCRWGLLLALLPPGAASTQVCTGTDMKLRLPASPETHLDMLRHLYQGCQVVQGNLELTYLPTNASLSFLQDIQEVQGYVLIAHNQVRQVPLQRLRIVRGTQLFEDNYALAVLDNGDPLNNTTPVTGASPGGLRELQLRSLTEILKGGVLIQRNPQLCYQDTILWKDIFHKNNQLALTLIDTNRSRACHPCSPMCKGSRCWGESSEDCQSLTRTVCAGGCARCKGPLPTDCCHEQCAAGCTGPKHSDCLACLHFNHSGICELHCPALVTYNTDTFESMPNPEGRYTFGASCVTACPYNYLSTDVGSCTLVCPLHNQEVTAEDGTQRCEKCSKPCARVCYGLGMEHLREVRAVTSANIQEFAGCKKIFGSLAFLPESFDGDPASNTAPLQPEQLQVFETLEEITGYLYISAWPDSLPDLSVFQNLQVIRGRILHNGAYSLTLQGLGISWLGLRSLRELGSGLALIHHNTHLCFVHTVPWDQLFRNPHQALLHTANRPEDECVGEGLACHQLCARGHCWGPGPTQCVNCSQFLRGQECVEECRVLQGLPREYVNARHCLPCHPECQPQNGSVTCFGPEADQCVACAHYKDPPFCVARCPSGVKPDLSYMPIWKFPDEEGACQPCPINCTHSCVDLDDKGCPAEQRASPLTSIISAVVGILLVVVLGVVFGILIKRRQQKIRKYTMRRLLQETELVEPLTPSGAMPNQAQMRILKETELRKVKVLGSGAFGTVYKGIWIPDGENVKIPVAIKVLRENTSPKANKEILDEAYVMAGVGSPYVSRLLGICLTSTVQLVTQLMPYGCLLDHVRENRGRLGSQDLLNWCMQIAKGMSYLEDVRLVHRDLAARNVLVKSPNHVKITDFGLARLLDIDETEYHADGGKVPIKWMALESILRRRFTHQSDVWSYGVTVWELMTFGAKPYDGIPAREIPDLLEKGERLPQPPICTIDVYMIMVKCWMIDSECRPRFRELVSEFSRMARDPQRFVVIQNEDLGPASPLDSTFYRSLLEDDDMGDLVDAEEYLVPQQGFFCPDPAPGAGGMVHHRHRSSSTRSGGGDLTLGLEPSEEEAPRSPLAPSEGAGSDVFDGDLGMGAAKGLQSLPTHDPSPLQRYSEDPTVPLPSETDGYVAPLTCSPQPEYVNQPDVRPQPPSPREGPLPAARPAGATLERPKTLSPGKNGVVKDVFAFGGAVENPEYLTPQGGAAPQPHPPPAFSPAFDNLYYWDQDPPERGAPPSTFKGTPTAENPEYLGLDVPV

[3] = reduced viability of SK-BR-3 breast cancer cells – cell-based, 24 h, human, pilot screen (AID 572;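 active = viability at or below 10% of carrier control in both of two separate runs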;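 also: compound exposure lasted between 18 and 24 h rather than exactly 24 h; 100% = carrier-treated control wells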); conditions: SK-BR-3 viability, CellTiter-Glo luminescence, at 10 µM, stronger effect = lower value
[4] = HUVEC growth inhibition – cell-based, human, primary screen (AID 575); conditions: HUVEC proliferation, CellTiter-Glo luminescence, 72 h; at 10 µM; stronger effect = lower value;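 also: 100% = median of untreated cell wells with 0.1% DMSO on each plate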
Summary of the method: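 Timing: 72 h treatment at 37 °C; material: HUVEC primary cells; technique: CellTiter-Glo luminescence measuring cellular ATP; controls: vehicle and MePR control wells; measure: percent of median DMSO-control luminescence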

[5] = H69AR cell proliferation blockers – human, duplicate replicates, primary screen (AID 580;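 active = viability at or under a set limit in both replicates, limit being median viability minus 3 SD, cut at about 48% in these data, passing the limit was not always enough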;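 also: 100% = mean luminescence of untreated wells and 0% = no signal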); conditions: H69AR lung tumor cells viability, ATP luminescence, 72 h; at 10 µM; stronger effect = lower value
[6] = MRP1 drug-resistance reversers in H69AR cells – cell-based, doxorubicin co-treatment, pilot screen (AID 601;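 active = viability loss from added drug above about 55%, and viability with drug at most 40%, in both replicates, limit read from the data, passing the limit was not always enough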); conditions: CellTiter-Glo, 72 h, at 10 µM; for differential viability (reversal): stronger effect = higher value
[7] = H69AR cells + 2 uM doxorubicin, measured here: viability with 2 uM doxorubicin, stronger effect = lower value
[8] = H69AR cells, compound alone cytotoxicity

## Cc1nnc(NS(=O)(=O)c2ccc(N)cc2)s1
[1]
  viability: 93.5%
[2]
  Her2 level: 126% (inactive)
[3]
  viability: 93.5% (inactive)
[4]
  viability: 105% (inactive)
[5]
  viability: 96.2% (inactive)
[6]; H69AR cells + 2 uM doxorubicin
  differential viability (reversal): -10.4% (inactive)
[6]; [7]
  viability: 107%
[6]; [8]
  viability: 96.2%

## COC(=O)[C@@H](N)Cc1ccc(O)cc1
[1]
  viability: 106%
[2]
  Her2 level: 108% (inactive)
[3]
  viability: 106% (inactive)
[4]
  viability: 82.9% (inactive)
[5]
  viability: 109% (inactive)
[6]; H69AR cells + 2 uM doxorubicin
  differential viability (reversal): 15.7% (inactive)
[6]; [7]
  viability: 93.8%
[6]; [8]
  viability: 109%

## Clc1ccc(Cn2c(CN3CCCC3)nc3ccccc32)cc1
[1]
  viability: 92.5%
[2]
  Her2 level: 112% (inactive)
[3]
  viability: 92.5% (inactive)
[4]
  viability: 85.5% (inactive)
[5]
  viability: 73.3% (inactive)
[6]; H69AR cells + 2 uM doxorubicin
  differential viability (reversal): -12.6% (inactive)
[6]; [7]
  viability: 85.9%
[6]; [8]
  viability: 73.3%

## CC(=O)Oc1cc(C(C)C)c(OCCN(C)C)cc1C
[1]
  viability: 96.5%
[2]
  Her2 level: 118% (inactive)
[3]
  viability: 96.5% (inactive)
[4]
  viability: 105% (inactive)
[5]
  viability: 99% (inactive)
[6]; H69AR cells + 2 uM doxorubicin
  differential viability (reversal): 1.28% (inactive)
[6]; [7]
  viability: 97.8%
[6]; [8]
  viability: 99%

## CCCCCCCC(=O)OCC(=O)[C@@]1(O)CC[C@H]2[C@@H]3CCC4=CC(=O)CC[C@]4(C)[C@H]3[C@@H](O)C[C@@]21C
[1]
  viability: 120%
[2]
  Her2 level: 102% (inactive)
[3]
  viability: 120% (inactive)
[4]
  viability: 97.6% (inactive)
[5]
  viability: 102% (inactive)
[6]; H69AR cells + 2 uM doxorubicin
  differential viability (reversal): -5.05% (inactive)
[6]; [7]
  viability: 107%
[6]; [8]
  viability: 102%

## CC1(C)S[C@@H]2[C@H](NC(=O)Cc3ccccc3)C(=O)N2[C@H]1C(=O)O
[1]
  viability: 94.5%
[2]
  Her2 level: 94.5% (inactive)
[3]
  viability: 94.5% (inactive)
[4]
  viability: 95.4% (inactive)
[5]
  viability: 109% (inactive)
[6]; H69AR cells + 2 uM doxorubicin
  differential viability (reversal): 13.5% (inactive)
[6]; [7]
  viability: 95.6%
[6]; [8]
  viability: 109%

## Cc1ccc(C)c(OCCCC(C)(C)C(=O)O)c1
[1]
  viability: 130%
[2]
  Her2 level: 104% (inactive)
[3]
  viability: 130% (inactive)
[4]
  viability: 100% (inactive)
[5]
  viability: 109% (inactive)
[6]; H69AR cells + 2 uM doxorubicin
  differential viability (reversal): 17.2% (inactive)
[6]; [7]
  viability: 91.5%
[6]; [8]
  viability: 109%

## O=C(O)c1cccnc1Nc1cccc(C(F)(F)F)c1
[1]
  viability: 100%
[2]
  Her2 level: 98.5% (inactive)
[3]
  viability: 100% (inactive)
[4]
  viability: 86.4% (inactive)
[5]
  viability: 108% (inactive)
[6]; H69AR cells + 2 uM doxorubicin
  differential viability (reversal): 13.5% (inactive)
[6]; [7]
  viability: 94.5%
[6]; [8]
  viability: 108%

## c1ccc(CN(CC2=NCCN2)c2ccccc2)cc1
[1]
  viability: 91.5% and 100%
[2]
  Her2 level: 114% (inactive) and 91.5% (inactive)
[3]
  viability: 91.5% (inactive) and 100% (inactive)
[4]
  viability: 94.1% (inactive) and 87.9% (inactive)
[5]
  viability: 93.2% (inactive) and 96.6% (inactive)
[6]; H69AR cells + 2 uM doxorubicin
  differential viability (reversal): 6.63% (inactive) and -1.34% (inactive)
[6]; [7]
  viability: 86.6% and 97.9%
[6]; [8]
  viability: 93.2% and 96.6%

## Cc1onc(-c2ccccc2)c1C(=O)N[C@@H]1C(=O)N2[C@@H]1SC(C)(C)[C@@H]2C(=O)O
[1]
  viability: 108%
[2]
  Her2 level: 100% (inactive)
[3]
  viability: 108% (inactive)
[4]
  viability: 91.1% (inactive)
[5]
  viability: 101% (inactive)
[6]; H69AR cells + 2 uM doxorubicin
  differential viability (reversal): 0% (inactive)
[6]; [7]
  viability: 101%
[6]; [8]
  viability: 101%

## Cc1cn([C@H]2C[C@H](N=[N+]=[N-])[C@@H](CO)O2)c(=O)[nH]c1=O
[1]
  viability: 91.5%
[2]
  Her2 level: 90% (inactive)
[3]
  viability: 91.5% (inactive)
[4]
  viability: 104% (inactive)
[5]
  viability: 96.5% (inactive)
[6]; H69AR cells + 2 uM doxorubicin
  differential viability (reversal): 4.1% (inactive)
[6]; [7]
  viability: 92.4%
[6]; [8]
  viability: 96.5%

## Cc1cn([C@H]2C=C[C@@H](CO)O2)c(=O)[nH]c1=O
[1]
  viability: 94%
[2]
  Her2 level: 94.5% (inactive)
[3]
  viability: 94% (inactive)
[4]
  viability: 104% (inactive)
[5]
  viability: 109% (inactive)
[6]; H69AR cells + 2 uM doxorubicin
  differential viability (reversal): 22.8% (inactive)
[6]; [7]
  viability: 86.2%
[6]; [8]
  viability: 109%

## S=C(N=Nc1ccccc1)NNc1ccccc1
[1]
  viability: 118%
[2]
  Her2 level: 90% (inactive)
[3]
  viability: 118% (inactive)
[4]
  viability: 80% (inactive)
[5]
  viability: 81.4% (inactive)
[6]; H69AR cells + 2 uM doxorubicin
  differential viability (reversal): -6.66% (inactive)
[6]; [7]
  viability: 88%
[6]; [8]
  viability: 81.4%

## CN(C)CCOC(c1ccccc1)c1ccccc1 (tested in a mixture with another compound)
[1]
  viability: 93.5%
[2]
  Her2 level: 106% (inactive)
[3]
  viability: 93.5% (inactive)
[4]
  viability: 98.9% (inactive)
[5]
  viability: 103% (inactive)
[6]; H69AR cells + 2 uM doxorubicin
  differential viability (reversal): 19.3% (inactive)
[6]; [7]
  viability: 83.7%
[6]; [8]
  viability: 103%

## CN(C(=O)C(Cl)Cl)c1ccc(OC(=O)c2ccco2)cc1
[1]
  viability: 130%
[2]
  Her2 level: 88% (inactive)
[3]
  viability: 130% (inactive)
[4]
  viability: 86.3% (inactive)
[5]
  viability: 96.6% (inactive)
[6]; H69AR cells + 2 uM doxorubicin
  differential viability (reversal): 5.13% (inactive)
[6]; [7]
  viability: 91.5%
[6]; [8]
  viability: 96.6%

## C[N+]12CCC(CC1)C(OC(=O)C(O)(c1ccccc1)c1ccccc1)C2 (centres undefined)
[1]
  viability: 97.5%
[2]
  Her2 level: 96.5% (inactive)
[3]
  viability: 97.5% (inactive)
[4]
  viability: 100% (inactive)
[5]
  viability: 90.7% (inactive)
[6]; H69AR cells + 2 uM doxorubicin
  differential viability (reversal): 11.9% (inactive)
[6]; [7]
  viability: 78.7%
[6]; [8]
  viability: 90.7%

## C[C@]12C=CC(=O)C=C1CC[C@H]1[C@@H]3C[C@@H](O)[C@](O)(C(=O)CO)[C@@]3(C)C[C@H](O)[C@@]12F
[1]
  viability: 94%
[2]
  Her2 level: 110% (inactive)
[3]
  viability: 94% (inactive)
[4]
  viability: 101% (inactive)
[5]
  viability: 106% (inactive)
[6]; H69AR cells + 2 uM doxorubicin
  differential viability (reversal): -2.81% (inactive)
[6]; [7]
  viability: 109%
[6]; [8]
  viability: 106%

## CCC(=O)O[C@@H]1CC(=O)O[C@H](C)CC=CC=C[C@@H](O)[C@H](C)C[C@H](CC=O)[C@H](O[C@H]2O[C@H](C)[C@@H](O[C@H]3C[C@@](C)(O)[C@@H](OC(=O)CC)[C@H](C)O3)[C@H](N(C)C)[C@H]2O)[C@H]1OC
[1]
  viability: 93.5%
[2]
  Her2 level: 126% (inactive)
[3]
  viability: 93.5% (inactive)
[4]
  viability: 109% (inactive)
[5]
  viability: 95.3% (inactive)
[6]; H69AR cells + 2 uM doxorubicin
  differential viability (reversal): -4.97% (inactive)
[6]; [7]
  viability: 100%
[6]; [8]
  viability: 95.3%

## CN(C)CCCN1c2ccccc2CCc2ccccc21
[1]
  viability: 105%
[2]
  Her2 level: 104% (inactive)
[3]
  viability: 105% (inactive)
[4]
  viability: 81% (inactive)
[5]
  viability: 77.7% (inactive)
[6]; H69AR cells + 2 uM doxorubicin
  differential viability (reversal): 4.16% (inactive)
[6]; [7]
  viability: 73.5%
[6]; [8]
  viability: 77.7%

## NS(=O)(=O)c1cc2c(cc1C(F)(F)F)NC(Cc1ccccc1)NS2(=O)=O (centres undefined)
[1]
  viability: 106%
[2]
  Her2 level: 114% (inactive)
[3]
  viability: 106% (inactive)
[4]
  viability: 83.9% (inactive)
[5]
  viability: 88.9% (inactive)
[6]; H69AR cells + 2 uM doxorubicin
  differential viability (reversal): -5.48% (inactive)
[6]; [7]
  viability: 94.3%
[6]; [8]
  viability: 88.9%

## CCCCN(CCCC)CCCOC(=O)c1ccc(N)cc1
[1]
  viability: 92%
[2]
  Her2 level: 106% (inactive)
[3]
  viability: 92% (inactive)
[4]
  viability: 111% (inactive)
[5]
  viability: 90.7% (inactive)
[6]; H69AR cells + 2 uM doxorubicin
  differential viability (reversal): -8.53% (inactive)
[6]; [7]
  viability: 99.2%
[6]; [8]
  viability: 90.7%

## NC(N)=NS(=O)(=O)c1ccc(N)cc1
[1]
  viability: 100%
[2]
  Her2 level: 105% (inactive)
[3]
  viability: 100% (inactive)
[4]
  viability: 89.2% (inactive)
[5]
  viability: 98.8% (inactive)
[6]; H69AR cells + 2 uM doxorubicin
  differential viability (reversal): -2.93% (inactive)
[6]; [7]
  viability: 102%
[6]; [8]
  viability: 98.8%

## NS(=O)(=O)c1cc2c(cc1Cl)NC(C(Cl)Cl)NS2(=O)=O (centres undefined)
[1]
  viability: 102%
[2]
  Her2 level: 112% (inactive)
[3]
  viability: 102% (inactive)
[4]
  viability: 106% (inactive)
[5]
  viability: 93.9% (inactive)
[6]; H69AR cells + 2 uM doxorubicin
  differential viability (reversal): -9.8% (inactive)
[6]; [7]
  viability: 104%
[6]; [8]
  viability: 93.9%
